# Assay results published in ChEMBL document CHEMBL1157932, “Prenylated pterocarpans as bacterial neuraminidase inhibitors” (Bioorg Med Chem, 2010).
# pIC50, pKi: −log10 of the molar value. Calls of active or inactive are those of the source. The calls are words filed in the database; no cut-off is given here.
# Columns and labels:
# [1] = molecular target: T1, Sialidase (Clostridium perfringens) (UniProt P10481); test: Inhibition of Clostridium perfringens neuraminidase at 0.1 times IC50 by spectrofluorimetry
# T1 sequence (whole entry): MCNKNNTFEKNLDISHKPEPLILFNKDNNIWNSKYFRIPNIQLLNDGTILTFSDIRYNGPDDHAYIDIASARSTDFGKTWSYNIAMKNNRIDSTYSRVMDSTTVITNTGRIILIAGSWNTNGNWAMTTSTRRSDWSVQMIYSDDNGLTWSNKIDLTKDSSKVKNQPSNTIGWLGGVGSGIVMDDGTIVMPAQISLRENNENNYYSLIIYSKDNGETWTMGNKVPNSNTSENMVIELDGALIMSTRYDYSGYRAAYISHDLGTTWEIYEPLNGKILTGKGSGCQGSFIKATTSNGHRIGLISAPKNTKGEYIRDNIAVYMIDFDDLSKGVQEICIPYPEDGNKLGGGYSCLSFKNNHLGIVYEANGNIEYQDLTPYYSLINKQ
# Procedure, shortened: (§1)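 Reversibility by jump dilution: enzyme pre-incubated 15 min with compound at 100-fold assay enzyme level (0.125 U/mL), then diluted 1/100 into acetate buffer with substrate. Progress curves of fluorescence over 30 min compared with enzyme pre-incubated and diluted without compound.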
# Sialidase [2] = molecular target: T2, Sialidase (Clostridium perfringens, UniProt P10481); test: Noncompetitive inhibition of Clostridium perfringens neuraminidase
# T2 sequence (P10481 whole entry): T1 sequence (whole entry)
# Procedure, shortened: (§2)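 Kinetics run in acetate-buffer 4-MU-NANA fluorometric assay without stop solution, product read immediately at ex 360/em 440 nm across substrate and inhibitor concentrations. Mode assigned from Lineweaver–Burk and Dixon plots; Ki from x-axis intersection of lines.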
# [3] = molecular target: T1, Sialidase (Clostridium perfringens); test: Noncompetitive inhibition of Clostridium perfringens neuraminidase by Dixon plot analysis
# Procedure, shortened: (§3)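 Dixon plots of 1/v against [I] at each substrate concentration, rates from unquenched fluorometric 4-MU-NANA hydrolysis (ex 360/em 440 nm); Ki read from the x-axis value where lines intersect.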
# [4] = molecular target: T1, Sialidase (Clostridium perfringens); test: Reversible inhibition of Clostridium perfringens neuraminidase at 10 times IC50 pre-incubated for 15 mins by spectrofluorimetry; procedure, shortened: as §1
# [5] = molecular target: T1, Sialidase (Clostridium perfringens); test: Reversible inhibition of Clostridium perfringens neuraminidase at 0.1 times IC50 pre-incubated for 15 mins by spectrofluorimetry; procedure, shortened: as §1
# [6] = molecular target: T1, Sialidase (Clostridium perfringens); test: Noncompetitive inhibition of Clostridium perfringens neuraminidase by Lineweaver-Burke plot analysis
# Sialidase [7] = molecular target: T2, Sialidase; test: (§4) Inhibition of Clostridium perfringens neuraminidase assessed as inhibition of 4-MU-NANA hydrolysis after 10 mins by spectrofluorimetry
# Procedure, shortened: (§5)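 Enzyme at 0.05 U/mL in 0.04 M sodium acetate pH 5.0 with compound (DMSO stock diluted in buffer) and 4-MU-NANA (1 mM stock); 10 min at 37 °C. Stopped with 0.1 M glycine–NaOH pH 10.4; 4-methylumbelliferone read at ex 360/em 440 nm. IC50 from regression, mean ± SD of three replicates.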
# [8] = molecular target: T1, Sialidase (Clostridium perfringens); test: as §4; procedure, shortened: as §5
# [9] = molecular target: T1, Sialidase (Clostridium perfringens); test: Inhibition of Clostridium perfringens neuraminidase at 10 times IC50 by spectrofluorimetry; procedure, shortened: as §1
# [10] = molecular target: Sialidase (Vibrio cholerae serotype O1 (strain ATCC 39315 / El Tor Inaba N16961)) (UniProt P0C6E9); test: (§6) Inhibition of Vibrio cholerae neuraminidase assessed as inhibition of 4-MU-NANA hydrolysis after 30 mins by spectrofluorimetry
# Chain of Sialidase (Vibrio cholerae serotype O1 (strain ATCC 39315 / El Tor Inaba N16961)) (P0C6E9 whole entry, one chain of several): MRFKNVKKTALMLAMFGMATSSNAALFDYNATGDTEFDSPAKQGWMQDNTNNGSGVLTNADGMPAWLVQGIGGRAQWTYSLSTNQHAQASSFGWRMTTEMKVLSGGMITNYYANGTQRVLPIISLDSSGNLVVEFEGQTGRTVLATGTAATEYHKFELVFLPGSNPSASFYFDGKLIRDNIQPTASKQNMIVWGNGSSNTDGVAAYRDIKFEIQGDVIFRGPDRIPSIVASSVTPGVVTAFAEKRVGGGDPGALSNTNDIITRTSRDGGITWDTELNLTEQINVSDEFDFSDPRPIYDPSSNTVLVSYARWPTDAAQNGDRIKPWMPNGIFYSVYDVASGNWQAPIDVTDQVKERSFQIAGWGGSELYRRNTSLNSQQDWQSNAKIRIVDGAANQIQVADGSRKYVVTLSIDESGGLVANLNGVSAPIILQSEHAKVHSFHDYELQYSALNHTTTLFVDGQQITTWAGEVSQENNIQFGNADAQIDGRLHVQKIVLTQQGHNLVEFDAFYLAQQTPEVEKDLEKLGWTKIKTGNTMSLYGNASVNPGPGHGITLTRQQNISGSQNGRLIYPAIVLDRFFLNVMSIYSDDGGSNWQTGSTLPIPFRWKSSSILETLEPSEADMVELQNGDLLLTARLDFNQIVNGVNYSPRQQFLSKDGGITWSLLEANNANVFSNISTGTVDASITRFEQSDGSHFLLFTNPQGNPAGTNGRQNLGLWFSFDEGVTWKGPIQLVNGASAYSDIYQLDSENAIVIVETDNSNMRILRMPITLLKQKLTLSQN
# Procedure, shortened: (§7)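 V. cholerae enzyme (8.3 U) with compound in 50 mM MES, 6 mM CaCl2, pH 5.6, pre-incubated 30 min at 37 °C with shaking. 4-MU-NANA added at 25 µM final, 30 min at 37 °C, then quenched with 0.25 M glycine pH 10.0. Read at ex 360/em 440 nm, blank-corrected, expressed as % of no-inhibitor control, at least triplicate.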
# Sialidase [11] = molecular target: Sialidase (Vibrio cholerae serotype O1 (strain ATCC 39315 / El Tor Inaba N16961), UniProt P0C6E9); test: as §6; procedure, shortened: as §7
# Chain of Sialidase (Vibrio cholerae serotype O1 (strain ATCC 39315 / El Tor Inaba N16961), UniProt P0C6E9) (P0C6E9 whole entry, one chain of several): as above
# Vibrio cholerae [12] = test: Antibacterial activity against Vibrio cholerae 16961 at 3 to 10 ug/ml after 24 hrs; type: functional, organism-based
# Vibrio cholerae [13] = test: Antibacterial activity against Vibrio cholerae 16961 infected in human HeLa cells assessed as inhibition of bacterial adherence to host cell at 3 to 10 ug/ml pre-incubated for 1 hr before infection measured after 30 mins of infection by Giemsa staining; type: functional, organism-based
# [14] = molecular target: T1, Sialidase (Clostridium perfringens); test: Competitive inhibition of Clostridium perfringens neuraminidase by Lineweaver-Burke plot analysis
# Sialidase [15] = molecular target: T2, Sialidase; test: Competitive inhibition of Clostridium perfringens neuraminidase; procedure, shortened: as §2
# [16] = molecular target: T1, Sialidase (Clostridium perfringens); test: Competitive inhibition of Clostridium perfringens neuraminidase by Dixon plot analysis; procedure, shortened: as §3
# [17] = molecular target: T1, Sialidase (Clostridium perfringens); details: 20 ug/mL
# [18] = molecular target: Sialidase (Vibrio cholerae serotype O1 (strain ATCC 39315 / El Tor Inaba N16961)) (UniProt P0C6E9); test: Inhibition of Vibrio cholerae neuraminidase assessed as inhibition of 4-MU-NANA hydrolysis at 30 ug/mL after 10 mins by spectrofluorimetry
structure (smiles),measurement,setting,value
Oc1ccc2c(c1)O[C@H]1c3ccc(O)cc3OC[C@@H]21,inhibition,[1],9%
same,pKi,Sialidase [2],5.42
same,inhibition,[3],Active
same,inhibition,[4],Active
same,inhibition,[5],Active
same,inhibition,[6],Active
same,pIC50,Sialidase [7],5.19
same,Activity,[8],Dose-dependent effect
same,inhibition,[9],91%
same,Activity,[10],Dose-dependent effect
same,pIC50,Sialidase [11],4.53
CC(C)=CCc1cc2c(cc1O)OC[C@H]1c3ccc(O)cc3O[C@@H]21 [CALOPOCARPIN],inhibition,[1],9%
same,pKi,Sialidase [2],5.68
same,inhibition,[3],Active
same,inhibition,[4],Active
same,inhibition,[5],Active
same,inhibition,[6],Active
same,Activity,Vibrio cholerae [12],inactive
same,pIC50,Sialidase [7],5.80
same,Activity,[8],Dose-dependent effect
same,inhibition,[9],91%
same,pIC50,Sialidase [11],5.12
same,Activity,Vibrio cholerae [13],Active
COc1ccc2c(c1CC=C(C)C)O[C@H]1c3cc(CC=C(C)C)c(O)cc3OC[C@@]21O [ERYSTAGALLIN A],inhibition,[1],9%
same,pKi,Sialidase [2],5.74
same,inhibition,[3],Active
same,inhibition,[4],Active
same,inhibition,[5],Active
same,inhibition,[6],Active
same,pIC50,Sialidase [7],5.69
same,Activity,[8],Dose-dependent effect
same,inhibition,[9],91%
same,Activity,[10],Dose-dependent effect
same,pIC50,Sialidase [11],4.56
CC(C)=CCc1cc2c(cc1O)OC[C@H]1c3ccc4c(c3O[C@@H]21)CC(O)C(C)(C)O4 (stereo partly drawn) [ERYSUBIN D],inhibition,[1],9%
same,inhibition,[14],Active
same,inhibition,[4],Active
same,pKi,Sialidase [15],4.82
same,inhibition,[5],Active
same,pIC50,Sialidase [7],4.58
same,Activity,[8],Dose-dependent effect
same,inhibition,[9],91%
same,Activity,[10],Dose-dependent effect
same,pIC50,Sialidase [11],4.58
same,inhibition,[16],Active
CC(C)=CCc1cc2c(cc1O)OC[C@@]1(O)c3ccc4c(c3O[C@@H]21)C=CC(C)(C)O4 [ERYSUBIN E],inhibition,[1],9%
same,pKi,Sialidase [2],6.62
same,inhibition,[3],Active
same,inhibition,[4],Active
same,inhibition,[5],Active
same,inhibition,[6],Active
same,pIC50,Sialidase [7],5.89
same,Activity,[8],Dose-dependent effect
same,inhibition,[9],91%
same,Activity,[10],Dose-dependent effect
same,pIC50,Sialidase [11],4.71
COc1ccc2c(c1CC=C(C)C)O[C@H]1c3ccc(O)cc3OC[C@@]21O [ERYTHRABYSSIN I],inhibition,[1],9%
same,pKi,Sialidase [2],6.51
same,inhibition,[3],Active
same,inhibition,[4],Active
same,inhibition,[5],Active
same,inhibition,[6],Active
same,pIC50,Sialidase [7],5.64
same,Activity,[8],Dose-dependent effect
same,inhibition,[9],91%
same,Activity,[10],Dose-dependent effect
same,pIC50,Sialidase [11],4.66
CC1(C)Oc2ccc3c(c2CC1O)O[C@H]1c2ccc(O)cc2OC[C@@H]31 (stereo partly drawn) [ERYTHRIBYSSIN D],inhibition,[1],9%
same,inhibition,[4],Active
same,inhibition,[5],Active
same,pIC50,Sialidase [7],4.11
same,Activity,[8],Dose-dependent effect
same,inhibition,[9],91%
same,Activity,[10],Dose-dependent effect
same,pIC50,Sialidase [11],4.34
CC(C)=CCc1c(O)ccc2c1O[C@H]1c3cc4c(cc3OC[C@@H]21)OC(C)(C)C(O)C4 (stereo partly drawn) [ERYTHRIBYSSIN L],inhibition,[1],9%
same,pKi,Sialidase [2],5.38
same,inhibition,[3],Active
same,inhibition,[4],Active
same,inhibition,[5],Active
same,inhibition,[6],Active
same,pIC50,Sialidase [7],5.55
same,Activity,[8],Dose-dependent effect
same,inhibition,[9],91%
same,pIC50,Sialidase [11],4.57
CC1(C)Oc2ccc3c(c2CC1O)O[C@@H]1c2ccc(O)cc2OC[C@H]31 (stereo partly drawn) [ERYTHRIBYSSIN M],inhibition,[1],9%
same,inhibition,[4],Active
same,inhibition,[5],Active
same,pIC50,Sialidase [7],3.69
same,Activity,[8],Dose-dependent effect
same,inhibition,[9],91%
same,Activity,[10],Dose-dependent effect
same,pIC50,Sialidase [11],4.11
CC(C)=CCc1c(O)ccc2c3c(oc12)-c1cc(C=O)c(O)cc1OC3 [ERYTHRIBYSSIN O],inhibition,[1],9%
same,pKi,Sialidase [2],5.92
same,inhibition,[3],Active
same,inhibition,[4],Active
same,inhibition,[5],Active
same,inhibition,[6],Active
same,pIC50,Sialidase [7],5.88
same,Activity,[8],Dose-dependent effect
same,inhibition,[9],91%
same,Activity,[10],Dose-dependent effect
same,pIC50,Sialidase [11],6.46
COc1ccc2c3c(oc2c1CC=C(C)C)-c1ccc(O)cc1OC3 [ERYVARIN D],pKi,Sialidase [2],5.59
same,pIC50,Sialidase [7],5.68
same,Activity,[10],Dose-dependent effect
same,pIC50,Sialidase [11],5.48
CC1(C)C=Cc2cc3c(cc2O1)O[C@H]1c2ccc(O)cc2OC[C@@H]31 [ISONEORAUTENOL],inhibition,[1],9%
same,pKi,Sialidase [2],4.96
same,inhibition,[3],Active
same,inhibition,[4],Active
same,inhibition,[5],Active
same,inhibition,[6],Active
same,pIC50,Sialidase [7],4.85
same,Activity,[8],Dose-dependent effect
same,inhibition,[9],91%
same,Activity,[10],Dose-dependent effect
same,pIC50,Sialidase [11],4.19
CC1(C)C=Cc2cc3c(cc2O1)OC[C@H]1c2ccc(O)cc2O[C@@H]31 [NEORAUTENOL],inhibition,[1],9%
same,pKi,Sialidase [2],4.66
same,inhibition,[3],Active
same,inhibition,[4],Active
same,inhibition,[5],Active
same,inhibition,[6],Active
same,pIC50,Sialidase [7],4.70
same,Activity,[8],Dose-dependent effect
same,inhibition,[9],91%
same,Activity,[10],Dose-dependent effect
same,pIC50,Sialidase [11],4.27
CC1(C)C=Cc2c(ccc3c2O[C@H]2c4ccc(O)cc4OC[C@@H]32)O1 [PHASEOLIN],pKi,Sialidase [15],5.32
same,pIC50,Sialidase [7],4.47
same,Activity,[10],Dose-dependent effect
same,pIC50,Sialidase [11],4.50
O=c1c(O)c(-c2ccc(O)c(O)c2)oc2cc(O)cc(O)c12 [QUERCETIN],inhibition,[17],48.9%
same,pIC50,Sialidase [7],4.60
same,Activity,[8],Dose-dependent effect
same,inhibition,[18],29.3%
CC(C)=CCc1cc2c(cc1O)O[C@H]1c3ccc(O)cc3OC[C@@H]21 [SOPHORAPTEROCARPAN A],inhibition,[1],9%
same,pKi,Sialidase [2],5.75
same,inhibition,[3],Active
same,inhibition,[4],Active
same,inhibition,[5],Active
same,inhibition,[6],Active
same,pIC50,Sialidase [7],5.70
same,Activity,[8],Dose-dependent effect
same,inhibition,[9],91%
same,pIC50,Sialidase [11],4.94
